Reference: ChEMBL document CHEMBL5038590, “Discovery of G Protein-Biased Ligands against 5-HT7R” (J Med Chem, 2021)

Experiments:
[1] = target: 5-hydroxytryptamine receptor 6 (Homo sapiens, UniProt P50406); assay: Binding affinity to 5-HT6R (unknown origin)
In short: (§1)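 Run by the NIMH Psychoactive Drug Screening Program as competition radioligand binding on crude membranes of cells expressing the recombinant receptor. Eleven dilutions (0.05 nM–50 μM, prepared at 5× assay concentration) were made in 50 mM Tris-HCl, 10 mM MgCl₂, 1 mM EDTA, pH 7.4. Incubation was 1.5 h at rt in the dark, followed by GF/B filtration (0.3% PEI) and scintillation counting. IC₅₀ was converted to Ki; at least triplicate.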

[2] = target: T1, 5-hydroxytryptamine receptor 2C (Homo sapiens, UniProt P28335); assay: Binding affinity to 5-HT2CR (unknown origin); in short: as §1
T1 sequence (P28335 whole entry): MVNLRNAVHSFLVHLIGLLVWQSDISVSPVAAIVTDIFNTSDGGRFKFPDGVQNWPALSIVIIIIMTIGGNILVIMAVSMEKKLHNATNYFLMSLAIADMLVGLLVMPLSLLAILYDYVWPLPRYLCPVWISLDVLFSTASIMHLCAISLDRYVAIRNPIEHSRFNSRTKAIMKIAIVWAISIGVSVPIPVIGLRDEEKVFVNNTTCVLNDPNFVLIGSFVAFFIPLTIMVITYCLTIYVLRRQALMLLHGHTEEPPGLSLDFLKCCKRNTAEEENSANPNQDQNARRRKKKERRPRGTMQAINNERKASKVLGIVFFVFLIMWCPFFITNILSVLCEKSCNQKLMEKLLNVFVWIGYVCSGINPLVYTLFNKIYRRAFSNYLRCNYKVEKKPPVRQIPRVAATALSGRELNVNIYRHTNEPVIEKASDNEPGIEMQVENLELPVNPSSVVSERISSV

[3] = target: 5-hydroxytryptamine receptor 1B (Homo sapiens, UniProt P28222); assay: Binding affinity to 5-HT1BR (unknown origin); in short: as §1
5-hydroxytryptamine receptor 1B, sequence (P28222 whole entry): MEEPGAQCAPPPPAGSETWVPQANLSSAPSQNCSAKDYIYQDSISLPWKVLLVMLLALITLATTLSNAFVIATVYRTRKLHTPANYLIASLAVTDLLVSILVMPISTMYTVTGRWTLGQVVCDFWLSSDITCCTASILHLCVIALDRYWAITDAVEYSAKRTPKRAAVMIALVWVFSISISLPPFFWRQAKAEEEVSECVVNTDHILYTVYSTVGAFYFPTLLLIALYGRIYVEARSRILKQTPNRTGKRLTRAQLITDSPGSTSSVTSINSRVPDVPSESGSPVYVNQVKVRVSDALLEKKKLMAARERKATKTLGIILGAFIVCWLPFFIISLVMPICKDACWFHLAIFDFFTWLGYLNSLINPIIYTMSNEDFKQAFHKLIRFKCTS

[4] = target: 5-hydroxytryptamine receptor 2B (Homo sapiens, UniProt P41595); assay: Binding affinity to 5-HT2BR (unknown origin); in short: as §1
5-hydroxytryptamine receptor 2B, sequence (P41595 whole entry): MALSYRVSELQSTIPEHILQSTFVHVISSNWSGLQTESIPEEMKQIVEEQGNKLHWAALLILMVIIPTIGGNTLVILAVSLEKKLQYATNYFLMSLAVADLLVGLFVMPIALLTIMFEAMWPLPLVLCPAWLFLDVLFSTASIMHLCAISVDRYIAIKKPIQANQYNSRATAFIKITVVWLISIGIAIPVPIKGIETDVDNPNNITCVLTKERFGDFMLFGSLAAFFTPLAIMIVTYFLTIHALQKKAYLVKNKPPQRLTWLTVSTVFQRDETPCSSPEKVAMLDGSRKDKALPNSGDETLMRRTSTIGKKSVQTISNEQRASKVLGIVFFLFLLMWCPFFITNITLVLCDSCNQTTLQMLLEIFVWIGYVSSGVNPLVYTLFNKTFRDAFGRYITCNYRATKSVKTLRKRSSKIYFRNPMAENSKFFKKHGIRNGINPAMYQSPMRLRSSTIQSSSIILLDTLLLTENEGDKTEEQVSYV

[5] = target: 5-hydroxytryptamine receptor 1E (Homo sapiens, UniProt P28566); assay: Binding affinity to 5-HT1ER (unknown origin); in short: as §1
5-hydroxytryptamine receptor 1E, sequence (P28566 whole entry): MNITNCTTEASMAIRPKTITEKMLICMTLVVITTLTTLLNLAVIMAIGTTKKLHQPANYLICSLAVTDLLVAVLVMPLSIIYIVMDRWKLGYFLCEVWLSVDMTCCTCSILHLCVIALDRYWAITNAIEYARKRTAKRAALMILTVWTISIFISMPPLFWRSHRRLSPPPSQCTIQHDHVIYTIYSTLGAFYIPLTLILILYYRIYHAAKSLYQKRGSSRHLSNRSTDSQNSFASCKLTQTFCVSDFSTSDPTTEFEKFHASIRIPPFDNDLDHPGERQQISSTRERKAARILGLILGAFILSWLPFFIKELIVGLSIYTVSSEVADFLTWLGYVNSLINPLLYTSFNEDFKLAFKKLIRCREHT

[6] = target: T2, 5-hydroxytryptamine receptor 3A (Homo sapiens, UniProt P46098); assay: Binding affinity to 5-HT3R (unknown origin); in short: as §1
T2 sequence (P46098 whole entry): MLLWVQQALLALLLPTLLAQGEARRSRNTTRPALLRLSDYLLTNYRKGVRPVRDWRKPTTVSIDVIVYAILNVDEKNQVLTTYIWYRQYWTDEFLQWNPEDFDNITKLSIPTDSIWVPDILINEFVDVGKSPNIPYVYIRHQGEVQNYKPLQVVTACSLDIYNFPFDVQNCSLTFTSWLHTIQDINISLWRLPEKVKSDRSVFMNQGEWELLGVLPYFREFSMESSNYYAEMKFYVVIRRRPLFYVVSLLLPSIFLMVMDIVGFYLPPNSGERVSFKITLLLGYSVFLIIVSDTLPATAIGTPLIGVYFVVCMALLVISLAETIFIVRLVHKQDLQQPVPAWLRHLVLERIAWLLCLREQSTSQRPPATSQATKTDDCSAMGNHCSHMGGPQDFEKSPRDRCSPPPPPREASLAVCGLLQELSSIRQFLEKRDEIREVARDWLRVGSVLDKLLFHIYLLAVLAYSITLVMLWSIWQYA

[7] = target: T3, 5-hydroxytryptamine receptor 7 (Homo sapiens, UniProt P34969); assay: Agonist activity at 5-HT7R (unknown origin) transfected in HEK293 cells expressing tTA-dependent luciferase reporter and beta arrestin 2-TEV fusion gene assessed as beta arrestin recruitment incubated for 22 hrs by Tango assay; assay type: functional, cell-based
T3 sequence (P34969 whole entry, the tested form may be a part): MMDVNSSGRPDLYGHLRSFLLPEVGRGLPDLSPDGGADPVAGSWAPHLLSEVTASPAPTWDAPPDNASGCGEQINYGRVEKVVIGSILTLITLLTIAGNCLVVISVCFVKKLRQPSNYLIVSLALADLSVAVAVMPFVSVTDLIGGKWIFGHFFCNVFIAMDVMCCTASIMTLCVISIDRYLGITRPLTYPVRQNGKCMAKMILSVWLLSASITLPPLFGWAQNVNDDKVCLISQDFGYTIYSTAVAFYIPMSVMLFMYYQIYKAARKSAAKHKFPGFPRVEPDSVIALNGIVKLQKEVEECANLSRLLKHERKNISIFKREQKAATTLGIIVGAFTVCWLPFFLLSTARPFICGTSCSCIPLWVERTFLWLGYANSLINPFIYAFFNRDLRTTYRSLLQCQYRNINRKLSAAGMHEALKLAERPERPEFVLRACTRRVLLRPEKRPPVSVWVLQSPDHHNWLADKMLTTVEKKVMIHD

[8] = target: 5-hydroxytryptamine receptor 5A (Homo sapiens, UniProt P47898); assay: Binding affinity to 5-HT5AR (unknown origin); in short: as §1
5-hydroxytryptamine receptor 5A, sequence (P47898 whole entry): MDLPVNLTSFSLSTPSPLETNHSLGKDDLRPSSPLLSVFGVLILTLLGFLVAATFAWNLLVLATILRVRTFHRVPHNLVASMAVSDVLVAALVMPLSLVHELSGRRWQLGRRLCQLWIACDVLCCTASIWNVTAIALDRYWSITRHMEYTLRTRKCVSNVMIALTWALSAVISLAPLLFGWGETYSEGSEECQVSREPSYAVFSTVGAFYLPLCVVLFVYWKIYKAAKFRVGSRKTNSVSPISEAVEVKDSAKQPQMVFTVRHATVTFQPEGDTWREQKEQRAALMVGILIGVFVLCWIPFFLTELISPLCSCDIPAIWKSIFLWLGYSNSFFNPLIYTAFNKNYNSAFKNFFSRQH

[9] = target: T4, 5-hydroxytryptamine receptor 1A (Homo sapiens, UniProt P08908); assay: Binding affinity to 5-HT1AR (unknown origin); in short: as §1
T4 sequence (P08908 whole entry): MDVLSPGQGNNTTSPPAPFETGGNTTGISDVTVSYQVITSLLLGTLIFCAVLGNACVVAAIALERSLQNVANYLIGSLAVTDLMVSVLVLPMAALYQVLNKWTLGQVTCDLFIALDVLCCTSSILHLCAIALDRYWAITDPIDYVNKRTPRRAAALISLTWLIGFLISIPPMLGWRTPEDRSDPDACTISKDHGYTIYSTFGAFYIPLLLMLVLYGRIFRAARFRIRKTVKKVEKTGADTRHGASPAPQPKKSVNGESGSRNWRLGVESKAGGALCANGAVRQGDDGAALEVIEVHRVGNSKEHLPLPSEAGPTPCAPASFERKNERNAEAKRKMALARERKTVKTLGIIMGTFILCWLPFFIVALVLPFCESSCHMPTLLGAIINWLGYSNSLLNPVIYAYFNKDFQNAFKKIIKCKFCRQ

[10] = target: 5-hydroxytryptamine receptor 1D (Homo sapiens, UniProt P28221); assay: Binding affinity to 5-HT1DR (unknown origin); in short: as §1
5-hydroxytryptamine receptor 1D, sequence (P28221 whole entry): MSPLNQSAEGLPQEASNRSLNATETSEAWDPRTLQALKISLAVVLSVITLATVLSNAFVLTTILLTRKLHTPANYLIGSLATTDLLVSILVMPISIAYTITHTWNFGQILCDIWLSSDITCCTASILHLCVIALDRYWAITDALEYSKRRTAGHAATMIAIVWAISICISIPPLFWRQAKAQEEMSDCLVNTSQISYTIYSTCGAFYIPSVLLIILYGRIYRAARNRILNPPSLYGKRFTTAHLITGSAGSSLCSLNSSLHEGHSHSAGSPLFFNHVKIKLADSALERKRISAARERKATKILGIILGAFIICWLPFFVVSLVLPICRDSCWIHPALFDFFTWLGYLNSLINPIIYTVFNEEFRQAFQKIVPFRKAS

[11] = target: 5-hydroxytryptamine receptor 2A (Homo sapiens, UniProt P28223); assay: Binding affinity to 5-HT2AR (unknown origin); in short: as §1
5-hydroxytryptamine receptor 2A, sequence (P28223 whole entry): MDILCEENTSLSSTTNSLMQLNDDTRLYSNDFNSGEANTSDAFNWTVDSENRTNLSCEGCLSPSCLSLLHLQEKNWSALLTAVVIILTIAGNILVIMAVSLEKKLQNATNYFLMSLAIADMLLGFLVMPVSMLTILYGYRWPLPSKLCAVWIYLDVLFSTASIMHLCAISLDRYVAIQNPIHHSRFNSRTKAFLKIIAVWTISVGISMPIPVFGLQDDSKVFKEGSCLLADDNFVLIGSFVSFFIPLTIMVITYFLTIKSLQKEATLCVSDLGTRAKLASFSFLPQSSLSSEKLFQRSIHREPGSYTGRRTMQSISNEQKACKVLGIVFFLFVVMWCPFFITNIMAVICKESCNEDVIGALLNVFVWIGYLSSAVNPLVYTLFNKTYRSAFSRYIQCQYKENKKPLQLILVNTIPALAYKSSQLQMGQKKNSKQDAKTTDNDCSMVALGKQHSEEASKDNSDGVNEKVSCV

[12] = target: T3, 5-hydroxytryptamine receptor 7; assay: Displacement of [3H] D-lysergic acid diethylamide from 5-HT7R (unknown origin) transfected in HEK293 cells incubated for 1.5 hrs by microbeta scintillation counter analysis; assay type: cell-based
[13] = target: T3, 5-hydroxytryptamine receptor 7
[14] = tested on: Mus musculus; assay: Effect on wild type mouse assessed as time taken for duration of self grooming at 30 mg/kg, ip after 30 mins under 40 lux lighting (reference value: 43.7 +/- 10.8 sec); assay type: functional; settings: 0.5 h
[15] = tested on: Mus musculus; assay: Effect on shank3-/- mouse model of autism spectrum disorder assessed as time taken for duration of self grooming at 30 mg/kg, ip after 30 mins under 40 lux lighting (reference value: 224 +/- 47.4 sec); assay type: functional; settings: 0.5 h

5-hydroxytryptamine receptor 6, sequence (P50406 whole entry): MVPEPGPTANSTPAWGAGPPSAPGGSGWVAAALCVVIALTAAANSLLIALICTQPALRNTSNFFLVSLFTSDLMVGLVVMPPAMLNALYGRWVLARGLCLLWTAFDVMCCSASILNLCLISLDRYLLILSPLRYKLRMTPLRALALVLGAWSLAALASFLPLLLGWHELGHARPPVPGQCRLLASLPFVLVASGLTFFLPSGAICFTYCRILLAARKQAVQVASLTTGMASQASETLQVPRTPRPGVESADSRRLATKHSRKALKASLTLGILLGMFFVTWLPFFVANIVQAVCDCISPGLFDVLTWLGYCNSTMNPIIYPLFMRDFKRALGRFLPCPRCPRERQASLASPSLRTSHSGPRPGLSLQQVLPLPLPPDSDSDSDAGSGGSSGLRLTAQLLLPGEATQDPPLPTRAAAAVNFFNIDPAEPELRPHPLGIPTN

Structure (SMILES)	Ki [1] [nM]	Ki [2] [nM]	Ki [3] [nM]	Ki [4] [nM]	Ki [5] [nM]	Ki [6] [nM]	EC50 ([7]; hek293)	Ki [8] [nM]	Ki [9] [nM]	Ki [10] [nM]	Ki [11] [nM]	Ki ([12]; read-out: Ki) [nM]	EC50 [13] [nM]	Ki ([12]; read-out: pKi (converted)) [nM]	EC50 ([7]; read-out: EC50) [nM]	Time [14] [s]	Time [15] [s]
CCN(CC)Cc1ccc(Cl)c(-c2ccccc2OC)c1	2000	820	> 10000	67	> 10000	> 10000	Not Active	230	1700	> 10000	> 10000	110	–	–	–	–	–
CCCNCCc1ccc(Cl)c(-c2ccccc2OC)c1.Cl	> 10000	> 10000	250	170	> 10000	> 10000	Not Active	240	140	41	600	8.7	1000	8.51	–	–	–
CCNCc1ccc(Cl)c(-c2ccccc2OC)c1	1400	45	210	19	> 10000	> 10000	–	1800	840	220	910	–	–	–	–	–	–
CNCCc1ccc(Cl)c(-c2ccccc2OC)c1	740	> 10000	84	69	180	> 10000	–	910	280	3.3	170	1.6	73	–	71	–	–
CCN(CC)CCc1ccc(Cl)c(-c2ccccc2OC)c1	> 10000	> 10000	160	320	6700	> 10000	Not Active	2100	84	8.4	680	25	1900	–	–	–	–
CCCN(CCC)CCc1ccc(Cl)c(-c2ccccc2OC)c1	> 10000	> 10000	160	230	> 10000	> 10000	Not Active	2900	65	38	1200	20	1400	–	–	–	–
COc1ccccc1-c1cc(CN(C)C)ccc1Cl	440	270	830	11	4100	1000	–	220	2100	1300	360	–	1100	20	480	–	–
CCCN(CCC)Cc1ccc(Cl)c(-c2ccccc2OC)c1	> 10000	2600	> 10000	80	> 10000	> 10000	Not Active	> 10000	400	> 10000	> 10000	> 10000	–	–	–	–	–
CC1CCN(CC[C@H]2CCCN2S(=O)(=O)c2cccc(O)c2)CC1	–	–	–	–	–	–	–	–	–	–	–	–	–	–	–	29.3	181
COc1ccccc1-c1cc(CCN(C)C)ccc1Cl	1000	> 10000	74	280	2200	> 10000	–	380	280	86	250	2.5	84	–	56	–	–
COc1ccccc1-c1cc(C2CCN(C)C2)ccc1Cl (stereo not drawn)	> 10000	920	12	170	4100	420	–	1000	200	19	1200	–	–	–	–	–	–
CNCc1ccc(Cl)c(-c2ccccc2OC)c1	1300	200	1200	13	2400	> 10000	–	420	1700	1200	380	–	460	–	150	–	–
CCCNCc1ccc(Cl)c(-c2ccccc2OC)c1	3500	200	640	12	> 10000	> 10000	–	120	420	220	670	–	–	–	–	–	–
CCCCNCc1ccc(Cl)c(-c2ccccc2OC)c1	240	310	> 10000	15	> 10000	> 10000	Not Active	360	–	2000	280	52	–	–	–	–	–
COc1ccccc1-c1cc(C2CCNC2)ccc1Cl (stereo not drawn)	400	> 10000	410	50	770	590	–	970	96	3.4	340	–	–	–	–	–	–
CCCCNCCc1ccc(Cl)c(-c2ccccc2OC)c1.Cl	> 10000	> 10000	280	130	> 10000	> 10000	Not Active	2400	220	110	570	64	–	–	–	–	–
Cc1nn(C)c(C)c1-c1cccc(CCN(C)C)c1	–	–	–	–	–	–	–	–	–	–	–	1.3	83	–	21	–	–
